# Measured values collected from several papers.
# Protocols differ between the studies behind these lines.
# Organism: Staphylococcus aureus
SMILES,observed,technique,strain,tested at,time,measurement,value
O=c1c(O)c(-c2ccc(O)c(O)c2)oc2cc(O)cc(O)c12,microbial growth,,ATCC29213,,24 h,IC50,> 100000 nM
CC(O)CSc1nnc(COc2ccc(Cl)cc2Br)n1-c1ccccc1 (stereo not drawn),microbial growth,disc diffusion,,25 µg/disc,,inhibition zone,19.3 mm
C=C/C=C(\C)CC[C@@H]1C[C@H](O)CC(=O)O1,microbial growth,broth dilution,ATCC6538P,,,MIC,256 µg/mL
CC(O)CSc1nnc(Cn2cnc3c2c(=O)n(C)c(=O)n3C)n1-c1ccccc1 (stereo not drawn),microbial growth,disc diffusion,,25 µg/disc,,inhibition zone,12.7 mm
C[C@H]1COc2c(N3CCN(C)CC3)c(F)cc3c(=O)c(C(=O)O)cn1c23,microbial killing,,ATCC25904,,,MBC,0.09 µg/mL
Cc1ccc(-c2nnc(SCC(C)O)n2-c2ccccc2)cc1 (stereo not drawn),microbial growth,disc diffusion,,25 µg/disc,,inhibition zone,10 mm
CO/N=C(\C(=O)N[C@@H]1C(=O)N2C(C(=O)O)=C(CSC(=O)c3ccco3)CS[C@H]12)c1csc(N)n1,microbial killing,,ATCC25923,,18 h,MBC,2 µg/mL
CN[C@H](CC(C)C)C(=O)N[C@H]1C(=O)N[C@@H](CC(N)=O)C(=O)N[C@H]2C(=O)N[C@H]3C(=O)N[C@H](C(=O)N[C@H](C(=O)O)c4cc(O)cc(O)c4-c4cc3ccc4O)[C@H](O)c3ccc(c(Cl)c3)Oc3cc2cc(c3O[C@@H]2O[C@H](CO)[C@@H](O)[C@H](O)[C@H]2O[C@H]2C[C@](C)(N)[C@H](O)[C@H](C)O2)Oc2ccc(cc2Cl)[C@H]1O,microbial growth,,ATCC29213,,24 h,IC50,2160 nM
O=C(O)c1cn(C2CC2)c2cc(N3CCNCC3)c(F)cc2c1=O,microbial growth,disc diffusion,,100 µg/mL,24 h,inhibition zone,0 mm
CN[C@H](CC(C)C)C(=O)N[C@H]1C(=O)N[C@@H](CC(N)=O)C(=O)N[C@H]2C(=O)N[C@H]3C(=O)N[C@H](C(=O)N[C@H](C(=O)O)c4cc(O)cc(O)c4-c4cc3ccc4O)[C@H](O)c3ccc(c(Cl)c3)Oc3cc2cc(c3O[C@@H]2O[C@H](CO)[C@@H](O)[C@H](O)[C@H]2O[C@H]2C[C@](C)(N)[C@H](O)[C@H](C)O2)Oc2ccc(cc2Cl)[C@H]1O,microbial killing,,ATCC25923,,18 h,MBC,2 µg/mL
CN(C)[C@@H]1C(O)=C(C(N)=O)C(=O)[C@@]2(O)C(O)=C3C(=O)c4c(O)cccc4[C@@](C)(O)[C@H]3C[C@@H]12,microbial growth,disc diffusion,,100 µg/mL,24 h,inhibition zone,25 mm
CN[C@H](CC(C)C)C(=O)N[C@H]1C(=O)N[C@@H](CC(N)=O)C(=O)N[C@H]2C(=O)N[C@H]3C(=O)N[C@H](C(=O)N[C@H](C(=O)O)c4cc(O)cc(O)c4-c4cc3ccc4O)[C@H](O)c3ccc(c(Cl)c3)Oc3cc2cc(c3O[C@@H]2O[C@H](CO)[C@@H](O)[C@H](O)[C@H]2O[C@H]2C[C@](C)(N)[C@H](O)[C@H](C)O2)Oc2ccc(cc2Cl)[C@H]1O,microbial killing,,ATCC25904,,,MBC,1.95 µg/mL
